# pIC50: −log10 of the molar value. The source made the active and inactive calls. No cut-off for these calls is given here.
# How the values were obtained:
# [1] = target: T1, Diacylglycerol O-acyltransferase 1 (Mus musculus, UniProt Q9Z2A7); test: Inhibition of mouse recombinant DGAT1 expressed in Sf9 cells
# T1 sequence (Q9Z2A7 whole entry): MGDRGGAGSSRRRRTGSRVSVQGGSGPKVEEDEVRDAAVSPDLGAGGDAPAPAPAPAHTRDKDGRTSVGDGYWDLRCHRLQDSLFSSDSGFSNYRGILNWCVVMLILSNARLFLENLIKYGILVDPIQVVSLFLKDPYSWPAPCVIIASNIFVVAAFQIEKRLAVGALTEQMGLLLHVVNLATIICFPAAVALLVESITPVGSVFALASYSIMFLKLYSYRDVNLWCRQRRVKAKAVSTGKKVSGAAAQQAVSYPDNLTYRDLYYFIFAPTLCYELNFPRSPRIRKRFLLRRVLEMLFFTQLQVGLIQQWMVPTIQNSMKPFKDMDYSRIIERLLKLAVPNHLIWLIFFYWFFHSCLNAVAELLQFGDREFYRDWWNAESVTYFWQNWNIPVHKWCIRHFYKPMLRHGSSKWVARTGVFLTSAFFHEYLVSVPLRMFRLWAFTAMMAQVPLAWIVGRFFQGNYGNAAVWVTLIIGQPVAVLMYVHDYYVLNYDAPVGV
# [2] = target: T2, Diacylglycerol O-acyltransferase 1 (Homo sapiens, UniProt O75907); test: Inhibition of human recombinant DGAT1 expressed in Sf9 cells
# T2 sequence (O75907 whole entry): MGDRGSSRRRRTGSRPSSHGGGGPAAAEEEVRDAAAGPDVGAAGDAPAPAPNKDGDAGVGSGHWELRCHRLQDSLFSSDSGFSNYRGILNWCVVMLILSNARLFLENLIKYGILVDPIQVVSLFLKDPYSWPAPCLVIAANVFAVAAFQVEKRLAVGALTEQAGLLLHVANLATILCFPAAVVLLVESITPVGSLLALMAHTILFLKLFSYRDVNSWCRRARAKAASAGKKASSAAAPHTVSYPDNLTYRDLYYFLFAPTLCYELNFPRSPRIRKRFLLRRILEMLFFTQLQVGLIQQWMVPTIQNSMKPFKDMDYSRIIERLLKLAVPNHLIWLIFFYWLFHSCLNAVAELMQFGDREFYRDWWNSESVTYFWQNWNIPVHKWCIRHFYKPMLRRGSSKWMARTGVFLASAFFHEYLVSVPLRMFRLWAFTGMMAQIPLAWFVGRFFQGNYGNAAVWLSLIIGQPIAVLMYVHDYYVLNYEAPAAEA
# [3] = target: T3, Diacylglycerol O-acyltransferase 2 (Mus musculus) (UniProt Q9DCV3); test: Inhibition of mouse DGAT2
# T3 sequence (whole entry): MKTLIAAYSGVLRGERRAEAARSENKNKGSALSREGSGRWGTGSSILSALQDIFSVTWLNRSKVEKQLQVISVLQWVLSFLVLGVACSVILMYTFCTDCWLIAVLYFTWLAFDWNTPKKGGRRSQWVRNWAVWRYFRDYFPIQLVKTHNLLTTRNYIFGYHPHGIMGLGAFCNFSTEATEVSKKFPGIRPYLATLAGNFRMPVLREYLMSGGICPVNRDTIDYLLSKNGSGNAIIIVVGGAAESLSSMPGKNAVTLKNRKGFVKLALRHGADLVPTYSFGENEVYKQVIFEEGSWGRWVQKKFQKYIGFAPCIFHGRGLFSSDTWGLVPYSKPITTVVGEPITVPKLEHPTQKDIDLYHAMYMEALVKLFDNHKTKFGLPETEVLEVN
# [4] = target: T4, Sterol O-acyltransferase 1 (Homo sapiens) (UniProt P35610); test: Inhibition of human ACAT1
# T4 sequence (whole entry): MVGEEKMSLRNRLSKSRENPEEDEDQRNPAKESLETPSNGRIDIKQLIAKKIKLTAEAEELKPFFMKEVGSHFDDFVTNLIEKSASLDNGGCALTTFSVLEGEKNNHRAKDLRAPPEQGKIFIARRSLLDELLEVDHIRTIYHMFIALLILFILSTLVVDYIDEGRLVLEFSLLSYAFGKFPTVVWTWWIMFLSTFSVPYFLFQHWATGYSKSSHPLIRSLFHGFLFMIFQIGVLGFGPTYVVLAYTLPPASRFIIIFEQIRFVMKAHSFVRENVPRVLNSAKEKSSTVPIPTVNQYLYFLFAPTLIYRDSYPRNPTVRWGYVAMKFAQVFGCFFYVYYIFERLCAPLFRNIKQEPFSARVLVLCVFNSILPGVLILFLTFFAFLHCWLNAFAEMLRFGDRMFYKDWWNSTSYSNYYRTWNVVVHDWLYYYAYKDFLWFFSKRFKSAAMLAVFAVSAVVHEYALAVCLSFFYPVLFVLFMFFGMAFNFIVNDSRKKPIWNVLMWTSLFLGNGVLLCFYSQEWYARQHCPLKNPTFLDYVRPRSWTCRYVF
# [5] = target: T5, Sterol O-acyltransferase 2 (Homo sapiens) (UniProt O75908); test: Inhibition of human ACAT2
# T5 sequence (whole entry): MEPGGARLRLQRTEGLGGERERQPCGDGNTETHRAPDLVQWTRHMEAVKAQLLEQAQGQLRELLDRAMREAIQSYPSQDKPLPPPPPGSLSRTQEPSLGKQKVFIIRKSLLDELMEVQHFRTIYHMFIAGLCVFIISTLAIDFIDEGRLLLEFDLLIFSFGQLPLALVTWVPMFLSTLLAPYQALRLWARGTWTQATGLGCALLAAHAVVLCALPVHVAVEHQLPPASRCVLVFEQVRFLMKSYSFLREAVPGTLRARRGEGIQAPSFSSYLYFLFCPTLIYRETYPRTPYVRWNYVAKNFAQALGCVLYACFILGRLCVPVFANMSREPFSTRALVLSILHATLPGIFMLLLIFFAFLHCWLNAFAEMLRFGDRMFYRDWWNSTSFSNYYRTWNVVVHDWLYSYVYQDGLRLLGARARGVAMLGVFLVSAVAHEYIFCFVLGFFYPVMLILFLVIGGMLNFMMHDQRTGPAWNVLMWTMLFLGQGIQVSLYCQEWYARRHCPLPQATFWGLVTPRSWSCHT
# [6] = Plasma clearance in rat at 5 mg/kg, iv; assay type: ADME, organism-based; design: dose 5 mg/kg, route intravenous
# Method in brief: (§1)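 Single-dose pharmacokinetics given iv or orally to mouse (10 mg/kg), rat (5 mg/kg) and dog (2.5 mg/kg). Half-life, Cmax, AUC, plasma clearance, volume of distribution and oral bioavailability were derived from plasma levels. Values are means, n = 3 unless stated otherwise.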
# [7] = AUC in rat at 5 mg/kg, iv; assay type: ADME, organism-based; design: dose 5 mg/kg, route intravenous; conditions: plasma; method in brief: as §1
# [8] = Volume of distribution at terminal phase in rat at 5 mg/kg, iv; assay type: ADME, organism-based; design: dose 5 mg/kg, route intravenous; conditions: in vivo, read-out: Vbeta; method in brief: as §1
# [9] = Half life in DIO mouse at 10 mg/kg, po; assay type: ADME, organism-based; design: dose 10 mg/kg, route oral; conditions: in vivo; method in brief: as §1
# [10] = Cmax in DIO mouse at 10 mg/kg, po; assay type: ADME, organism-based; design: dose 10 mg/kg, route oral; conditions: in vivo; method in brief: as §1
# [11] = AUC in DIO mouse at 10 mg/kg, po; assay type: ADME, organism-based; design: dose 10 mg/kg, route oral; conditions: plasma; method in brief: as §1
# [12] = Half life in rat at 5 mg/kg, iv; assay type: ADME, organism-based; design: dose 5 mg/kg, route intravenous; conditions: in vivo; method in brief: as §1
# [13] = Half life in rat at 5 mg/kg, po; assay type: ADME, organism-based; design: dose 5 mg/kg, route oral; conditions: in vivo; method in brief: as §1
# [14] = Cmax in rat at 5 mg/kg, po; assay type: ADME, organism-based; design: dose 5 mg/kg, route oral; conditions: in vivo; method in brief: as §1
# [15] = AUC in rat at 5 mg/kg, po; assay type: ADME, organism-based; design: dose 5 mg/kg, route oral; conditions: plasma; method in brief: as §1
# [16] = Oral bioavailability in rat at 5 mg/kg; assay type: ADME, organism-based; conditions: in vivo; method in brief: as §1
# [17] = Half life in dog at 2.5 mg/kg, iv; assay type: ADME, organism-based, Canis lupus familiaris; design: dose 2.5 mg/kg, route intravenous; conditions: in vivo; method in brief: as §1
# [18] = Volume of distribution at terminal phase in dog at 2.5 mg/kg, iv; assay type: ADME, organism-based, Canis lupus familiaris; design: dose 2.5 mg/kg, route intravenous; conditions: in vivo, read-out: Vbeta; method in brief: as §1
# [19] = AUC in dog at 2.5 mg/kg, iv; assay type: ADME, organism-based, Canis lupus familiaris; design: dose 2.5 mg/kg, route intravenous; conditions: plasma; method in brief: as §1
# [20] = Plasma clearance in dog at 2.5 mg/kg, iv; assay type: ADME, organism-based, Canis lupus familiaris; design: dose 2.5 mg/kg, route intravenous; method in brief: as §1
# [21] = Half life in dog at 2.5 mg/kg, po; assay type: ADME, organism-based, Canis lupus familiaris; design: dose 2.5 mg/kg, route oral; conditions: in vivo; method in brief: as §1
# [22] = Cmax in dog at 2.5 mg/kg, po; assay type: ADME, organism-based, Canis lupus familiaris; design: dose 2.5 mg/kg, route oral; conditions: in vivo; method in brief: as §1
# [23] = AUC in dog at 2.5 mg/kg, po; assay type: ADME, organism-based, Canis lupus familiaris; design: dose 2.5 mg/kg, route oral; conditions: plasma; method in brief: as §1
# [24] = Oral bioavailability in dog at 2.5 mg/kg; assay type: ADME, organism-based, Canis lupus familiaris; conditions: in vivo; method in brief: as §1
# [25] = tested on: Mus musculus; test: Decrease in body weight in DIO C57BL/6J mouse at 3 mg/kg, po bid after 7 days; assay type: functional, organism-based; design: dose 3 mg/kg
# Method in brief: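 DIO mice kept on high-fat diet ad libitum were dosed orally for four weeks, either 3 mg/kg bid in 1% Tween-80/water or a reference at 10 mg/kg qd, alongside a vehicle group. Body weight was measured on days 1, 5, 7, 14 and 27 and expressed as change in grams from day zero. Mean ± SEM, n = 9, compared with vehicle.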
# [26] = tested on: Mus musculus; test: Decrease in liver triglyceride level in DIO C57BL/6J mouse at 3 mg/kg, po after 28 days; assay type: functional
# Method in brief: (§2)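 DIO mice on high-fat diet were dosed orally for four weeks at 3 mg/kg bid in 1% Tween-80/water, or a reference at 10 mg/kg qd. Liver triglycerides were determined on day 28 only. Mean ± SEM, n = 9, compared with vehicle.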
# [27] = tested on: Mus musculus; test: Increase in liver triglyceride level in DIO C57BL/6J mouse at 3 mg/kg, po after 28 days; assay type: ADME, organism-based; design: dose 3 mg/kg, route oral; conditions: in vivo, 672 h; method in brief: as §2
# [28] = Cmax in C57BL/6J mouse at 3 mg/kg, po after 1 hr; assay type: ADME, organism-based; design: dose 3 mg/kg, route oral; conditions: in vivo
# Method in brief: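 On day 28 of oral dosing at 3 mg/kg bid in DIO mice, plasma drug concentration was measured at 1 h (n = 3) and 17 h (n = 9) after the final dose. Mean ± SEM.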
# [29] = tested on: Mus musculus; test: Reduction of chylomicron-derived serum triglyceride level in acute lipid challenged DIO C57BL/6J mouse at 0.3 mg/kg, po; assay type: functional; design: scale not given: the % may be the effect or the level left
# Method in brief: (§3)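 DIO mice were dosed orally at 0.3, 3 or 30 mg/kg: bid on days 1–2, fasted overnight, then dosed once on day 3. One hour after the final dose a corn oil bolus was given by gavage, and plasma triglycerides were measured 1 h later. Percent inhibition for the 0.3 and 3 mg/kg doses is relative to the 30 mg/kg dose. Mean ± SEM, n = 9.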
# [30] = tested on: Mus musculus; test: Reduction of chylomicron-derived serum triglyceride level in acute lipid challenged DIO C57BL/6J mouse at 3 mg/kg, po; assay type: functional; design: scale not given: the % may be the effect or the level left; method in brief: as §3
# [31] = tested on: Mus musculus; test: Reduction of chylomicron-derived serum triglyceride level in acute lipid challenged DIO C57BL/6J mouse at 30 mg/kg, po; assay type: functional; design: scale not given: the % may be the effect or the level left; method in brief: as §3
# [32] = tested on: Mus musculus; test: Decrease in body weight in DIO C57BL/6J mouse at 3 mg/kg, po bid after 14 days
smiles,measurement,setting,value
O=C(O)[C@@H]1CCC[C@H]1C(=O)c1ccc(-c2ccc(Nc3nc4ccc(OC(F)(F)F)cc4s3)c(F)c2)cc1,pIC50,[1],6.68
O=C(Nc1ccccc1)Nc1ccc(-c2ccc(C(=O)[C@H]3CCC[C@@H]3C(=O)O)cc2)cc1,pIC50,[2],7.02
O=C(Nc1ccccc1)Nc1ccc(-c2ccc(C(=O)[C@@H]3CCC[C@H]3C(=O)O)cc2)cc1,pIC50,[2],8.15
same,pIC50,[1],7.62
same,Activity,[3],inactive
same,Activity,[4],inactive
same,Activity,[5],inactive
same,clearance,[6],0.667 mL/min/kg
same,AUC,[7],145 µg·h/mL
same,Vd,[8],0.21 L/kg
same,half-life,[9],390 min
same,Cmax,[10],3510 ng/mL
same,AUC,[11],15200 ng·h/mL
same,half-life,[12],234 min
same,half-life,[13],162 min
same,Cmax,[14],8530 ng/mL
same,AUC,[15],80200 ng·h/mL
same,bioavailability,[16],55.2%
same,half-life,[17],198 min
same,Vd,[18],1.21 L/kg
same,AUC,[19],11100 ng·h/mL
same,clearance,[20],3.83 mL/min/kg
same,half-life,[21],216 min
same,Cmax,[22],2470 ng/mL
same,AUC,[23],5500 ng·h/mL
same,bioavailability,[24],49.2%
same,Activity,[25],Active
same,Activity,[26],53.5 mg/dL
same,Activity,[27],88 mg/dL
same,Cmax,[28],910 ng/mL
same,Activity,[29],73%
same,Activity,[30],93%
same,Activity,[31],100%
same,Activity,[32],Active

# Source: ChEMBL document CHEMBL1140730, “Validation of diacyl glycerolacyltransferase I as a novel target for the treatment of obesity and dyslipidemia using a potent and selective small molecule inhibitor” (J Med Chem, 2008)
